# Measured values as given in ChEMBL document CHEMBL1123418, “N-imidazolylchroman-4-ones, N-imidazolyl-1-tetralones, and their alcohols as hypolipemic agents raising high-density lipoproteins” (1986).
# Where “and” joins values, the source holds several entries; their conditions need not be identical. Equal values may be shown once.
# What was measured:
# Rattus norvegicus [1] = test: Compound was tested for Enzyme induction effect in male rats treated for 5 days at dose 50 mg/kg concentration of cytochrome […]( mmol/mg) in protein; format: functional
# Procedure, shortened: (§1)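 Male OFA-ICO SD rats were dosed orally for 5 days, with test compounds at 50 mg/kg/day and sodium phenobarbital at 75 mg/kg/day. Liver was homogenized in 1.15% KCl-0.01 M phosphate, pH 7.5. Microsomes were spun from the 9000g supernatant at 105000g and assayed for protein, cytochrome P-450, aniline p-hydroxylation (µmol p-aminophenol/20 min) and aminopyrine N-demethylation (µmol HCHO/5 min). Liver/body weight was also recorded. Mean ± SEM of four rats; Dunnett's test.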
# Rattus norvegicus [2] = species on record: Rattus norvegicus; test: Compound was tested in vitro for inhibition of Cholesterol biosynthesis in rat liver slices, % inhibition of [14C]acetate incorporation in neutral lipids at 5 e10-5 concentration; format: functional
# Procedure, shortened: (§2)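 Liver slices (250 mg) from fed male rats were incubated in Krebs-Ringer bicarbonate, pH 7.4, with 4 mM [2-¹⁴C]acetate under 95% O₂-5% CO₂. Compounds were tested at a final 2 × 10⁻⁴ M, or 5 × 10⁻⁵ M for one compound. ¹⁴C incorporation into cholesterol and into petroleum-ether-soluble nonsaponifiable neutral lipids gave % inhibition; mean of four determinations.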
# Rattus norvegicus [3] = test: Percent change in total cholesterol concentration in serum from hypercholesterolemic rats at dose 50 mg/kg (po); format: functional
# [4] = Compound was tested for Enzyme induction effect in male rats treated for 5 days at dose 50 mg/kg ratio of % liver weight to % body weight; format: functional; procedure, shortened: as §1
# Rattus norvegicus [5] = test: Compound was tested for Enzyme induction effect in male rats treated for 5 days at dose 50 mg/kg concentration of microsomal proteins(mg/g) in liver; format: functional, organism-based; design: dose 50 mg/kg; procedure, shortened: as §1
# Rattus norvegicus [6] = test: Percent increase in liver weight in rats when administered perorally; format: functional
# Rattus norvegicus [7] = test: Compound was tested for Enzyme induction effect in male rats treated for 5 days at dose 50 mg/kg aniline p-hydroxylase activity(per g) of liver; format: functional; procedure, shortened: as §1
# Rattus norvegicus [8] = species on record: Rattus norvegicus; test: Compound was tested in vitro for inhibition of Cholesterol biosynthesis in rat liver slices, % inhibition of [14C]acetate incorporation in cholesterol at 5 e10-5 concentration; format: functional; procedure, shortened: as §2
# Rattus norvegicus [9] = test: Compound was tested for Enzyme induction effect in male rats treated for 5 days at dose 50 mg/kg aminopyrine N-demethylase activity(per g) of liver; format: functional; procedure, shortened: as §1
# Rattus norvegicus [10] = test: Percent change in high density lipoproteins cholesterol concentration in serum from hypercholesterolemic rats at dose 50 mg/kg (po); format: functional
# Procedure, shortened: (§3)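 Rats were fed 1.5% cholesterol/0.5% cholic acid diet for 7 days, with compounds given by gavage over the last 4 days as a 0.5% Methocel suspension (0.5 mL/100 g). Rats were fasted overnight, killed on day 8 and bled under light CO₂ anesthesia. HDL was isolated by heparin-MnCl₂ precipitation (8000 rpm, 15 min, 4 °C). Total and HDL cholesterol were measured enzymatically-colorimetrically; % change vs control.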
# [11] = Percent change in high density lipoprotein cholesterol
# Rattus norvegicus [12] = test: Compound was tested for Enzyme induction effect in male rats treated for 5 days at dose 75 mg/kg aminopyrine N-demethylase activity(per g) of liver; format: functional; details: dose 50 mg/kg; in the assay text read “50 mg/kg” for “75 mg/kg”; procedure, shortened: as §1
# Rattus norvegicus [13] = test: Compound was tested for Enzyme induction effect in male rats treated for 5 days at dose 50 mg/kg concentration of microsomal proteins(mg/g) in liver
# Rattus norvegicus [14] = test: Compound was tested for Enzyme induction effect in male rats treated for 5 days at dose 75 mg/kg concentration of cytochrome […]( mmol/mg) in protein; format: functional; details: dose 50 mg/kg; in the assay text read “50 mg/kg” for “75 mg/kg”; procedure, shortened: as §1
# Rattus norvegicus [15] = test: Compound was tested for Hepatic peroxisomal proliferation effect in male rats treated for 7 days at dose 50 mg/kg concentration of hepatic proteins(mg/g) in liver; format: functional, organism-based; design: dose 50 mg/kg
# Rattus norvegicus [16] = test: Compound was tested for Enzyme induction effect in male rats treated for 5 days at dose 75 mg/kg aniline p-hydroxylase activity(per g) of liver; format: functional; details: dose 50 mg/kg; in the assay text read “50 mg/kg” for “75 mg/kg”; procedure, shortened: as §1
# Rattus norvegicus [17] = test: Compound was tested for Hepatic peroxisomal proliferation effect in male rats treated for 7 days at dose 50 mg/kg carnitine acetyl transferase activity(per mg) of protein; format: functional
# Procedure, shortened: (§4)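 Male OFA-ICO SD rats received oral doses of 50 mg/kg/day for 1 week. Liver was homogenized in 0.25 M sucrose-0.01 M phosphate-0.1% ethanol, pH 7, then diluted in incubation buffer with 0.1% Triton X-100 and centrifuged. Supernatants were assayed for catalase (K, sec⁻¹), carnitine acetyltransferase (nmol CoASH/min) and cyanide-insensitive palmitoyl-CoA oxidation (nmol NAD⁺ reduced/min). Mean ± SEM of three rats; Dunnett's test.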
# Rattus norvegicus [18] = test: Percent increase in liver weight in rats when a 50 mg/Kg dose was administered; format: functional
# Rattus norvegicus [19] = test: Compound was tested for Hepatic peroxisomal proliferation effect in male rats treated for 7 days at dose 50 mg/kg palmitoyl-CoA oxidation activity(per mg) of protein; format: functional; procedure, shortened: as §4
# [20] = Compound was tested for Hepatic peroxisomal proliferation effect in male rats treated for 7 days at dose 50 mg/kg ratio of % liver weight to % body weight; format: functional
# [21] = Compound was tested for Enzyme induction effect in male rats treated for 5 days at dose 75 mg/kg ratio of % liver weight to % body weight; format: functional; details: dose 50 mg/kg; in the assay text read “50 mg/kg” for “75 mg/kg”; procedure, shortened: as §1
# Rattus norvegicus [22] = test: Percent change in triglyceride concentration in serum from normocholesterolemic rats at dose 50 mg/kg (po)
# Rattus norvegicus [23] = test: Compound was tested for Hepatic peroxisomal proliferation effect in male rats treated for 7 days at dose 50 mg/kg protein; format: functional
# Rattus norvegicus [24] = test: Percent change in low density lipoproteins cholesterol concentration in serum from normocholesterolemic rats at dose 50 mg/kg (po)
# Rattus norvegicus [25] = species on record: Rattus norvegicus; test: Compound was tested in vitro for inhibition of Cholesterol biosynthesis in rat liver slices, % inhibition of [14C]acetate incorporation in cholesterol; format: functional; procedure, shortened: as §2
# Rattus norvegicus [26] = species on record: Rattus norvegicus; test: Compound was tested in vitro for inhibition of Cholesterol biosynthesis in rat liver slices, % inhibition of [14C]acetate incorporation in neutral lipids; format: functional; procedure, shortened: as §2
# Rattus norvegicus [27] = test: Percent change in high density lipoproteins cholesterol concentration in serum from hypercholesterolemic rats at dose 10 mg/kg (po); format: functional; procedure, shortened: as §3
# Rattus norvegicus [28] = test: Percent change in total cholesterol concentration in serum from hypercholesterolemic rats at dose 10 mg/kg (po); format: functional; procedure, shortened: as §3
# Rattus norvegicus [29] = test: Percent change in triglyceride concentration in serum from normocholesterolemic rats at dose 100 mg/kg (po)
# Rattus norvegicus [30] = test: Percent change in total cholesterol concentration in serum from normocholesterolemic rats at dose 100 mg/kg (po)
# Rattus norvegicus [31] = test: Percent change in low density lipoproteins cholesterol concentration in serum from normocholesterolemic rats at dose 100 mg/kg (po)
# Rattus norvegicus [32] = test: Percent change in high density lipoproteins cholesterol concentration in serum from normocholesterolemic rats at dose 100 mg/kg (po)
# Rattus norvegicus [33] = test: Percent change in high density lipoproteins cholesterol concentration in serum from hypercholesterolemic rats at dose 40 mg/kg (po); format: functional; procedure, shortened: as §3
# Rattus norvegicus [34] = test: Percent change in total cholesterol concentration in serum from hypercholesterolemic rats at dose 40 mg/kg (po); format: functional
# Rattus norvegicus [35] = test: Percent change in high density lipoproteins cholesterol concentration in serum from hypercholesterolemic rats at dose 42.5 mg/kg (po); format: functional; procedure, shortened: as §3
# Rattus norvegicus [36] = test: Percent change in total cholesterol concentration in serum from hypercholesterolemic rats at dose 42.5 mg/kg (po); format: functional
# Rattus norvegicus [37] = test: Percent change in triglyceride concentration in serum from normocholesterolemic rats at dose 200 mg/kg (po)
# Rattus norvegicus [38] = test: Percent change in low density lipoproteins cholesterol concentration in serum from normocholesterolemic rats at dose 200 mg/kg (po)
# Rattus norvegicus [39] = test: Percent change in total cholesterol concentration in serum from normocholesterolemic rats at dose 200 mg/kg (po)
# Rattus norvegicus [40] = test: Percent change in high density lipoproteins cholesterol concentration in serum from normocholesterolemic rats at dose 200 mg/kg (po)
# Rattus norvegicus [41] = test: Percent change in total cholesterol concentration in serum from hypercholesterolemic rats at dose 21 mg/kg (po); format: functional; procedure, shortened: as §3
# Rattus norvegicus [42] = test: Percent change in high density lipoproteins cholesterol concentration in serum from hypercholesterolemic rats at dose 21 mg/kg (po); format: functional; procedure, shortened: as §3
# Rattus norvegicus [43] = test: Percent change in total cholesterol concentration in serum from hypercholesterolemic rats at dose 30 mg/kg (po); format: functional; procedure, shortened: as §3
# Rattus norvegicus [44] = test: Percent change in high density lipoproteins cholesterol concentration in serum from hypercholesterolemic rats at dose 30 mg/kg (po); format: functional; procedure, shortened: as §3
structure (smiles),measurement,setting,value
O=C1c2ccc(O)c(Br)c2CCC1n1ccnc1 (stereo not given),Activity,Rattus norvegicus [1],0.98
same,Inhibition,Rattus norvegicus [2],0%
same,Change,Rattus norvegicus [3],-44%
same,Ratio,[4],3.24%
same,Concentration,Rattus norvegicus [5],28
same,Change,Rattus norvegicus [6],13%
same,Activity,Rattus norvegicus [7],0.67
same,Inhibition,Rattus norvegicus [8],0%
same,Activity,Rattus norvegicus [9],1.69
same,Change,Rattus norvegicus [10],109%
Cc1cccc(Nc2cc(Cl)nc(SCC(=O)NCCO)n2)c1C [PIRINIXIL],Percent change in HDL cholesterol,[11],-9
same,Activity,Rattus norvegicus [12],0.69
same,Concentration,Rattus norvegicus [13],25
same,Activity,Rattus norvegicus [14],0.82
same,Concentration,Rattus norvegicus [15],237
same,Activity,Rattus norvegicus [16],0.64
same,Activity,Rattus norvegicus [17],69.8
same,Change,Rattus norvegicus [18],42%
same,Change,Rattus norvegicus [3]; 50 mg/kg,-43% and -23%
same,Change,Rattus norvegicus [6],54%
same,Activity,Rattus norvegicus [19],16.2
same,Ratio,[20],5.31%
same,Ratio,[21],4.99%
same,Change,Rattus norvegicus [22],-48%
same,Activity,Rattus norvegicus [23],58.8
same,Change,Rattus norvegicus [24],-19%
CCCCCCCCCCCCn1ccnc1,Inhibition,Rattus norvegicus [25],66%
same,Inhibition,Rattus norvegicus [26],14%
COc1ccc2c(c1)CCC(n1ccnc1)C2=O (stereo not given),Change,Rattus norvegicus [27],34%
same,Change,Rattus norvegicus [6],0%
same,Change,Rattus norvegicus [28],-37%
CC(C)OC(=O)C(C)(C)Oc1ccc(C(=O)c2ccc(Cl)cc2)cc1 [FENOFIBRATE],Percent change in HDL cholesterol,[11],7
same,Change,Rattus norvegicus [29],-50%
same,Change,Rattus norvegicus [30],-28%
same,Change,Rattus norvegicus [31],-31%
same,Change,Rattus norvegicus [18],38%
same,Change,Rattus norvegicus [32],-27%
O=C(O)c1cccc2c1C(=O)C(n1ccnc1)CC2 (stereo not given),Change,Rattus norvegicus [33],-9%
same,Change,Rattus norvegicus [34],-19%
same,Change,Rattus norvegicus [6],-4%
CC1Oc2ccc(C(=O)O)cc2C(=O)C1n1ccnc1 (stereo not given),Change,Rattus norvegicus [35],-18%
same,Change,Rattus norvegicus [36],-12%
same,Change,Rattus norvegicus [6],3%
CCOC(=O)C(C)(C)Oc1ccc(Cl)cc1 [CLOFIBRATE],Percent change in HDL cholesterol,[11],13
same,Change,Rattus norvegicus [37],-52%
same,Change,Rattus norvegicus [38],-40%
same,Change,Rattus norvegicus [39],-35%
same,Change,Rattus norvegicus [40],-32%
same,Change,Rattus norvegicus [18],25%
CC1Oc2cc(O)c(Br)cc2C(=O)C1n1ccnc1 (stereo not given),Change,Rattus norvegicus [41],-10%
same,Change,Rattus norvegicus [42],2%
same,Change,Rattus norvegicus [6],1%
O=C1c2ccc(Br)cc2CCC1n1ccnc1 (stereo not given),Change,Rattus norvegicus [43],-84%
same,Change,Rattus norvegicus [6],31%
same,Change,Rattus norvegicus [44],228%
